Assay results of several laboratories.
Compare with care: the assays were run in different laboratories.
FGFR1: Fibroblast growth factor receptor 1 (FGFR1, Homo sapiens, UniProt P11362)
FGFR1 V561M: Fibroblast growth factor receptor 1 (FGFR1, Homo sapiens, UniProt P11362, V561M)

With Cc1noc([C@H]2C[C@@H](c3ccc(C(F)(F)F)cc3)CN(C(=O)N3CCS(=O)(=O)C3)C2)n1 the remaining binding was 100% (FGFR1; cell-free assay; competition with immobilised ligand; 1 µM).
With O=C1Nc2ccc(Cl)cc2C1=Cc1cc(Cl)c(O)c(Cl)c1 the remaining signal was 90.8% (FGFR1; cell-free assay; 0.5 µM).
The remaining signal of Cc1ccc(NC(=O)c2ccc(C)c(C(F)(F)F)c2)cc1C#Cc1nn(C2CCC(O)CC2)c2ncnc(N)c12 (stereo not drawn) is reported as 40% (FGFR1 V561M; cell-free assay; 10 µM).
With CSc1nc(C)c(-c2ccnc(Nc3ccc(N4CCOCC4)cc3)c2)[nH]1 the inhibition was 26.2% (FGFR1; cell-free assay; inhibitor; 10 µM).
With CN(c1ncccc1CNc1nc(Nc2ccc3c(c2)CC(=O)N3)ncc1C(F)(F)F)S(C)(=O)=O the inhibition was 80.1% (FGFR1; enzyme activity; inhibitor; 1 µM).
CC/C(=N\NC(=O)NCc1cccc(O)c1)c1ccc(O)c(C)c1O gave an inhibition of 10.8% (FGFR1 V561M; enzyme activity; inhibitor; 0.1 µM).
C/C=C/C(=O)Nc1ccc(-n2nc3c(=O)[nH]nc(N)c3c2-c2oc3ccc(C)cc3c2C)cc1 gave an inhibition of 20.2% (FGFR1; enzyme activity; inhibitor; ELISA; 10 nM).
CCC(=O)N[C@@H]1CC[C@H](C(=O)N(C)c2ccc(-c3nc4ccccc4o3)cc2)C1 has a remaining binding of 87% (FGFR1; cell-free assay; competition with immobilised ligand; 1 µM).
With CNC(=O)c1cc(Oc2ccc(NC(=O)Nc3ccc(Cl)c(C(F)(F)F)c3)cc2)ccn1 the inhibition was 26% (FGFR1 V561M; cell-free assay; 0.3 µM).
CCCS(=O)(=O)Nc1ccc(F)c(C(=O)c2c[nH]c3ncc(-c4ccc(Cl)cc4)cc23)c1F gave an inhibition of < 10% (FGFR1; enzyme activity; inhibitor; 1 µM).
With CNCc1ccccc1-c1csc([C@H](C)Nc2nc(C)nc3cc(OC)c(OC)cc23)c1 the remaining binding was 100% (FGFR1; cell-free assay; competition with immobilised ligand; 1 µM).
Cc1cc(NC(=O)c2cccc3cc(-c4cccc5[nH]nc(N)c45)ccc23)ccc1F has an activity vs control of 95% (FGFR1; enzyme activity; inhibitor; 0.1 µM).
For C=CC(=O)Nc1cccc(-n2nc3c(=O)[nH]nc(N)c3c2-c2oc3ccc(C)cc3c2C)c1, the inhibition was 10.6% (FGFR1; enzyme activity; inhibitor; ELISA; 10 nM).
For O=S(=O)(NC1CCC(c2cc(F)ccc2F)(S(=O)(=O)c2ccc(Cl)cc2)CC1)C(F)(F)F (stereo not drawn), the remaining binding was 100% (FGFR1; cell-free assay; competition with immobilised ligand; 1 µM).
N#CCCc1ccc2c(c1)-c1[nH]c3ccc([N+](=O)[O-])cc3c1CC(=O)N2 gave a remaining signal of 91.9% (FGFR1; cell-free assay; 0.5 µM).
CN(c1ccnc(CNc2nc(Nc3ccc4c(c3)CC(=O)N4)ncc2C(F)(F)F)n1)S(C)(=O)=O gave a remaining binding of 82% (FGFR1; cell-free assay; competition with immobilised ligand; 1 µM).
For Cc1ccc(C(=O)NCc2ccsc2)cc1C#Cc1cn(C(C)C)c2ncnc(N)c12, the activity vs control was 33% (FGFR1; enzyme activity; inhibitor; 1 µM).
COc1ccc(/C=C/C(=O)c2ccc(NC3=C(Cl)C(=O)c4ccccc4C3=O)cc2)cc1O has an inhibition of > 70% (FGFR1; enzyme activity; inhibitor; ADP detection; 1 µM).
For CSc1cccnc1N1CCN(Cc2nc3ccccc3[nH]2)CC1, the remaining binding was 100% (FGFR1; cell-free assay; competition with immobilised ligand; 1 µM).
C=CC(=O)Nc1cc(Nc2nccc(Nc3cc(Cl)c(F)cc3C(C)(C)O)n2)c(OC)cc1N1CC[C@@H](N(C)C)C1 has an inhibition of 3% (FGFR1; enzyme activity; inhibitor; 1 µM).
For CC(=O)N1CCC(c2ccc(C(=O)NC3=NCCN3)cc2C(F)(F)F)CC1, the remaining binding was 100% (FGFR1; cell-free assay; competition with immobilised ligand; 1 µM).
The remaining signal of Oc1cccc(-c2nc(N3CCOCC3)c3oc4ncccc4c3n2)c1 is reported as 91.7% (FGFR1; cell-free assay; 0.5 µM).
The remaining binding of Cn1cc(Cl)c2c(Oc3c(F)cc(Nc4cc(Cl)nc(N)n4)cc3F)ccnc21 is reported as 100% (FGFR1; cell-free assay; competition with immobilised ligand; 0.1 µM).
The remaining signal of Oc1ccc(-c2nc(-c3ccncc3)c(-c3ccc(F)cc3)[nH]2)cc1 is reported as 86.8% (FGFR1; cell-free assay; 0.5 µM).
For COc1cc2ncnc(Nc3ccc(Oc4ccccc4)cc3C)c2cc1OC, the inhibition was 5% (FGFR1; enzyme activity; inhibitor; 1 µM).
The remaining signal of C[C@@H]1CCN(C(=O)CC#N)C[C@@H]1N(C)c1ncnc2[nH]ccc12 is reported as 101% (FGFR1; cell-free assay; 0.5 µM).
COc1cc(/C=C/C(=O)CC(=O)/C=C/c2ccc(O)c(OC)c2)ccc1O gave an activity vs control of 102% (FGFR1; enzyme activity; inhibitor; 1 µM).
